≈ marks a conversion by molar mass, not a printed value.
Experiments:
Format in all cases: functional
Staphylococcus aureus [1] = experiment: Antibacterial activity against Staphylococcus aureus SA1199B over-expressing NorA by MTT dye based assay
Procedure, shortened: (§1)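 Strains grown on nutrient agar for 24 h at 37 °C before testing. Compounds dissolved in DMSO, diluted in MHB to 512 mg/L stock. Two-fold serial broth microdilution in MHB, final 128 to 0.25 mg/L in the initial evaluation. Final DMSO 1.56% to 0.0031% v/v. Inoculum 5×10^5 cfu/mL, 37 °C incubation, duplicates. MTT added for 20 min. MIC is the lowest concentration with no colour change.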

Staphylococcus aureus [2] = experiment: Antibacterial activity against methicillin-resistant Staphylococcus aureus isolate XU212 harboring TetK tetracycline efflux pump by MTT dye based assay; procedure, shortened: as §1
Staphylococcus aureus [3] = experiment: Antibacterial activity against Staphylococcus aureus ATCC 25923 by MTT dye based assay; procedure, shortened: as §1
Staphylococcus aureus [4] = experiment: Antibacterial activity against Staphylococcus aureus RN4220 harboring MsrA macrolide efflux protein by MTT dye based assay; procedure, shortened: as §1
Staphylococcus aureus [5] = experiment: Antibacterial activity against methicillin-resistant Staphylococcus aureus EMRSA15 by MTT dye based assay; procedure, shortened: as §1
Staphylococcus aureus [6] = experiment: Antibacterial activity against methicillin-resistant Staphylococcus aureus EMRSA16 by MTT dye based assay; procedure, shortened: as §1

Row | Compound | MIC (Staphylococcus aureus [1]) [µg/mL] | MIC (Staphylococcus aureus [2]) [µg/mL] | MIC (Staphylococcus aureus [3]) [µg/mL] | MIC (Staphylococcus aureus [4]) [µg/mL] | MIC (Staphylococcus aureus [5]) [µg/mL] | MIC (Staphylococcus aureus [6]) [µg/mL]
1 | CCCCC(=O)c1c(O)cc(O)cc1OC/C=C(\C)CCC=C(C)C | 1 (≈ 2.89 µM) | 0.5 (≈ 1.44 µM) | 0.5 (≈ 1.44 µM) | 0.5 (≈ 1.44 µM) | 1 (≈ 2.89 µM) | 0.5 (≈ 1.44 µM)
2 | CCCCCCCCCCCCCCCCCC(=O)c1c(O)cc(O)cc1OC/C=C(\C)CCC=C(C)C | > 512 | > 512 | > 512 | > 512 | > 512 | > 512
3 | CCCCCCCCCCCCOc1cc(O)cc(O)c1C(=O)[C@@H](C)CC | 16 (≈ 42.3 µM) | 64 (≈ 169 µM) | 128 (≈ 338 µM) | 8 (≈ 21.1 µM) | 16 (≈ 42.3 µM) | 16 (≈ 42.3 µM)
4 | CC[C@H](C)C(=O)c1c(O)cc(O)cc1OCCC(C)CCCC(C)C (some centres not stated) | 0.5 to 1 (≈ 1.43 to 2.85 µM) | 1 (≈ 2.85 µM) | 1 (≈ 2.85 µM) | 0.5 (≈ 1.43 µM) | 0.5 to 1 (≈ 1.43 to 2.85 µM) | 0.25 (≈ 0.713 µM)
5 | CC[C@H](C)C(=O)c1c(O)cc(O)cc1OC/C=C(\C)CC/C=C(\C)CCC=C(C)C | > 512 | > 512 | > 512 | > 512 | > 512 | > 512
6 | CCCC(=O)c1c(O)cc(O)cc1OC/C=C(\C)CCC=C(C)C | 2 (≈ 6.02 µM) | 2 (≈ 6.02 µM) | 2 (≈ 6.02 µM) | 2 (≈ 6.02 µM) | 2 (≈ 6.02 µM) | 1 (≈ 3.01 µM)
7 | CCn1cc(C(=O)O)c(=O)c2cc(F)c(N3CCNCC3)cc21 [NORFLOXACIN] | 32 (≈ 100 µM) | 8 (≈ 25.1 µM) | 0.5 (≈ 1.57 µM) | 0.5 (≈ 1.57 µM) | 0.5 (≈ 1.57 µM) | 256 (≈ 802 µM)
8 | CC[C@H](C)C(=O)c1c(O)cc(O)cc1OCC=C(C)C | 16 (≈ 57.5 µM) | 4 to 8 (≈ 14.4 to 28.7 µM) | 8 (≈ 28.7 µM) | 8 (≈ 28.7 µM) | 16 (≈ 57.5 µM) | 4 (≈ 14.4 µM)
9 | CCCCCCCCCCOc1cc(O)cc(O)c1C(=O)[C@@H](C)CC | 2 (≈ 5.71 µM) | 2 to 4 (≈ 5.71 to 11.4 µM) | 1 to 2 (≈ 2.85 to 5.71 µM) | 1 (≈ 2.85 µM) | 0.5 to 1 (≈ 1.43 to 2.85 µM) | 0.25 (≈ 0.713 µM)
10 | CCCCCCCCCC(=O)c1c(O)cc(O)cc1OC/C=C(\C)CCC=C(C)C | 512 (≈ 1230 µM) | 64 (≈ 154 µM) | 512 (≈ 1230 µM) | 256 (≈ 614 µM) | 512 (≈ 1230 µM) | 64 (≈ 154 µM)
11 | CC[C@H](C)C(=O)c1c(O)cc(O)cc1OC/C=C(\C)CCC=C(C)C [OLYMPICIN A] | 1 (≈ 2.89 µM) | 0.5 (≈ 1.44 µM) | 1 (≈ 2.89 µM) | 1 (≈ 2.89 µM) | 1 (≈ 2.89 µM) | 0.5 (≈ 1.44 µM)
12 | CC(=O)c1c(O)cc(O)cc1OC/C=C(\C)CCC=C(C)C | 8 (≈ 26.3 µM) | 8 (≈ 26.3 µM) | 16 (≈ 52.6 µM) | 8 (≈ 26.3 µM) | 16 (≈ 52.6 µM) | 4 (≈ 13.1 µM)
13 | CC[C@H](C)C(=O)c1c(O)cc(O)cc1OCc1ccccc1 | 8 (≈ 26.6 µM) | 4 (≈ 13.3 µM) | 4 (≈ 13.3 µM) | 4 to 8 (≈ 13.3 to 26.6 µM) | 8 (≈ 26.6 µM) | 4 (≈ 13.3 µM)
14 | CC(C)=CCC/C(C)=C/COc1cc(O)cc(O)c1C(=O)c1ccccc1 | 1 (≈ 2.73 µM) | 1 (≈ 2.73 µM) | 1 (≈ 2.73 µM) | 1 (≈ 2.73 µM) | 1 (≈ 2.73 µM) | 0.5 (≈ 1.36 µM)
15 | CCCCCCCCCCCCCCCCCCOc1cc(O)cc(O)c1C(=O)[C@@H](C)CC | > 512 | > 512 | > 512 | > 512 | > 512 | > 512
16 | CC[C@H](C)C(=O)c1c(O)cc(O)cc1OCCC(C)C | 2 (≈ 7.13 µM) | 4 (≈ 14.3 µM) | 2 (≈ 7.13 µM) | 2 (≈ 7.13 µM) | 2 to 4 (≈ 7.13 to 14.3 µM) | 2 to 4 (≈ 7.13 to 14.3 µM)
17 | CCC(=O)c1c(O)cc(O)cc1OC/C=C(\C)CCC=C(C)C | 2 (≈ 6.28 µM) | 1 (≈ 3.14 µM) | 2 (≈ 6.28 µM) | 1 (≈ 3.14 µM) | 2 (≈ 6.28 µM) | 1 (≈ 3.14 µM)
18 | CN[C@H](CC(C)C)C(=O)N[C@H]1C(=O)N[C@@H](CC(N)=O)C(=O)N[C@H]2C(=O)N[C@H]3C(=O)N[C@H](C(=O)N[C@H](C(=O)O)c4cc(O)cc(O)c4-c4cc3ccc4O)[C@H](O)c3ccc(c(Cl)c3)Oc3cc2cc(c3O[C@@H]2O[C@H](CO)[C@@H](O)[C@H](O)[C@H]2O[C@H]2C[C@](C)(N)[C@H](O)[C@H](C)O2)Oc2ccc(cc2Cl)[C@H]1O [VANCOMYCIN] | 0.25 (≈ 0.173 µM) | – | 0.25 (≈ 0.173 µM) | – | 0.25 (≈ 0.173 µM) | 0.25 (≈ 0.173 µM)
19 | CCCCCCCCOc1cc(O)cc(O)c1C(=O)[C@@H](C)CC | 0.25 to 0.5 (≈ 0.775 to 1.55 µM) | 0.5 (≈ 1.55 µM) | 0.25 to 0.5 (≈ 0.775 to 1.55 µM) | 0.5 (≈ 1.55 µM) | 0.5 (≈ 1.55 µM) | 0.25 (≈ 0.775 µM)
